Values after ≈ are worked out from the molar mass of the structure shown. Active and inactive are the calls of the source. No cut-off for these calls is given here.
Tests used:
[1] = system: Pseudomonas aeruginosa; assay: Antibacterial activity against Pseudomonas aeruginosa MTCC 424 assessed as inhibition of bacterial growth at 50 uM measured after 48 hrs by agar well diffusion method; type: functional; conditions: read-out: IZ
[2] = system: Escherichia coli; assay: Antibacterial activity against Escherichia coli MTCC 119 assessed as inhibition of bacterial growth at 50 uM measured after 48 hrs by agar well diffusion method; type: functional; conditions: read-out: IZ
[3] = system: Staphylococcus aureus; assay: Antibacterial activity against Methicillin-resistant Staphylococcus aureus ATCC 33591 assessed as inhibition of bacterial growth measured after 48 hrs by broth microdilution method; type: functional
[4] = system: Klebsiella pneumoniae; conditions: RBRJ024, dose 50.0 µM, time 48.0 hrs
[5] = system: Klebsiella pneumoniae; conditions: RBRJ019, dose 50.0 µM, time 48.0 hrs
[6] = system: Staphylococcus epidermidis; assay: Antibacterial activity against Staphylococcus epidermidis MTCC 435 assessed as inhibition of bacterial growth at 50 uM measured after 48 hrs by agar well diffusion method; type: functional; conditions: read-out: IZ
[7] = system: Staphylococcus aureus; assay: Antibacterial activity against Methicillin-resistant Staphylococcus aureus ATCC 33591 assessed as inhibition of bacterial growth at 50 uM measured after 48 hrs by agar well diffusion method; type: functional; conditions: read-out: IZ
Method in brief: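 Agar well diffusion on Mueller Hinton agar seeded with bacteria at 0.5 McFarland. […] Incubated 48 h at 37 °C aerobically; zone of inhibition diameter (mm) measured. Triplicate.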

[8] = system: Staphylococcus aureus; assay: Bactericidal activity against Methicillin-resistant Staphylococcus aureus ATCC 33591 assessed as inhibition of bacterial growth measured after 48 hrs by agar plate method; type: functional
Method in brief: (§1)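 MBC: aliquots from microdilution wells without colour change subcultured on drug-free Mueller Hinton agar, 48 h at 37 °C aerobically. MBC is the lowest concentration with no visible growth. Triplicate.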

[9] = system: Klebsiella pneumoniae; assay: Antibacterial activity against Klebsiella pneumoniae MTCC 109 assessed as inhibition of bacterial growth at 50 uM measured after 48 hrs by agar well diffusion method; type: functional; conditions: read-out: IZ
[10] = system: Enterococcus faecalis; assay: Antibacterial activity against Enterococcus faecalis MTCC 439 assessed as inhibition of bacterial growth at 50 uM measured after 48 hrs by agar well diffusion method; type: functional; conditions: read-out: IZ
[11] = system: Acinetobacter baumannii; assay: Antibacterial activity against clinically isolated Acinetobacter baumannii RBRJ027 assessed as inhibition of bacterial growth at 50 uM measured after 48 hrs by agar well diffusion method; type: functional; conditions: read-out: IZ
[12] = system: Staphylococcus aureus; assay: Bactericidal activity against clinically isolated Methicillin-resistant Staphylococcus aureus assessed as inhibition of bacterial growth measured after 48 hrs by agar plate method; type: functional
[13] = system: Staphylococcus aureus; assay: Antibacterial activity against clinically isolated Methicillin-resistant Staphylococcus aureus assessed as inhibition of bacterial growth measured after 48 hrs by broth microdilution method; type: functional
[14] = system: Staphylococcus aureus; assay: Antibacterial activity against Staphylococcus aureus MTCC 740 assessed as inhibition of bacterial growth measured after 48 hrs by broth microdilution method; type: functional
[15] = system: Klebsiella pneumoniae; assay: Antibacterial activity against clinically isolated Klebsiella pneumoniae RBRJ024 assessed as inhibition of bacterial growth at 50 uM measured after 48 hrs by agar well diffusion method; type: functional; conditions: read-out: IZ
[16] = system: Staphylococcus aureus; assay: Antibacterial activity against clinically isolated Staphylococcus aureus RBRJ010 assessed as inhibition of bacterial growth at 50 uM measured after 48 hrs by agar well diffusion method; type: functional; conditions: read-out: IZ
[17] = system: Escherichia coli; assay: Antibacterial activity against clinically isolated Escherichia coli RBRJ013 assessed as inhibition of bacterial growth at 50 uM measured after 48 hrs by agar well diffusion method; type: functional; conditions: read-out: IZ
[18] = system: Staphylococcus epidermidis; assay: Antibacterial activity against Staphylococcus epidermidis MTCC 435 assessed as inhibition of bacterial growth measured after 48 hrs by broth microdilution method; type: functional
[19] = system: Staphylococcus aureus; assay: Antibacterial activity against clinically isolated Staphylococcus aureus RBRJ010 assessed as inhibition of bacterial growth measured after 48 hrs by broth microdilution method; type: functional
[20] = system: Escherichia coli; assay: Antibacterial activity against clinically isolated Escherichia coli RBRJ005 assessed as inhibition of bacterial growth at 50 uM measured after 48 hrs by agar well diffusion method; type: functional; conditions: read-out: IZ
[21] = Selectivity index, ratio of IC50 for cytotoxicity against mouse L929 cells to MIC for antibacterial activity against clinically isolated Methicillin-resistant Staphylococcus aureus; type: toxicity, cell-based; conditions: read-out: Selectivity Index
[22] = system: Klebsiella pneumoniae; assay: Antibacterial activity against clinically isolated Klebsiella pneumoniae RBRJ019 assessed as inhibition of bacterial growth at 50 uM measured after 48 hrs by agar well diffusion method; type: functional; conditions: read-out: IZ
[23] = system: Staphylococcus aureus; assay: Antibacterial activity against Staphylococcus aureus MTCC 740 assessed as inhibition of bacterial growth at 50 uM measured after 48 hrs by agar well diffusion method; type: functional; conditions: read-out: IZ
[24] = system: Enterobacter cloacae; assay: Antibacterial activity against clinically isolated Enterobacter cloacae RBRJ017 assessed as inhibition of bacterial growth at 50 uM measured after 48 hrs by agar well diffusion method; type: functional; conditions: read-out: IZ
[25] = system: Staphylococcus aureus; assay: Antibacterial activity against clinically isolated Methicillin-resistant Staphylococcus aureus assessed as inhibition of bacterial growth at 50 uM measured after 48 hrs by agar well diffusion method; type: functional; conditions: read-out: IZ
[26] = Cytotoxicity against mouse L929 cells assessed as reduction in cell viability measured after 72 hrs by MTT assay; type: toxicity, cell-based
Method in brief: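 L929 cells (ATCC) grown in DMEM with 10% FBS and penicillin/streptomycin at 37 °C, 5% CO2; seeded at 5 × 10^3 cells per well and exposed to serial dilutions for 72 h, paclitaxel as positive control. MTT (5 mg mL−1), formazan dissolved in DMSO, absorbance at 490 nm; viability relative to control after blank subtraction; IC50 in μM.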

[27] = system: Staphylococcus epidermidis; assay: Bactericidal activity against Staphylococcus epidermidis MTCC 435 assessed as inhibition of bacterial growth measured after 48 hrs by agar plate method; type: functional
Method in brief: (§2)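 MBC: 10 μL from wells showing no INT colour change after broth microdilution subcultured on drug-free Mueller Hinton agar, 48 h at 37 °C aerobically; lowest concentration with no visible growth taken as MBC (μM). Triplicate.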

[28] = system: Staphylococcus aureus; assay: Bactericidal activity against clinically isolated Staphylococcus aureus RBRJ010 assessed as inhibition of bacterial growth measured after 48 hrs by agar plate method; type: functional; method in brief: as §2
[29] = system: Staphylococcus aureus; assay: Bactericidal activity against Staphylococcus aureus MTCC 740 assessed as inhibition of bacterial growth measured after 48 hrs by agar plate method; type: functional; method in brief: as §1
[30] = system: Enterococcus faecalis; assay: Antibacterial activity against clinically isolated Enterococcus faecalis RBRJ015 assessed as inhibition of bacterial growth at 50 uM measured after 48 hrs by agar well diffusion method; type: functional; conditions: read-out: IZ

For `O=C(O)c1cn(C2CC2)c2cc(N3CCNCC3)c(F)cc2c1=O` [CIPROFLOXACIN], the zone of inhibition at 50 µM [1] was 24.2 mm, the zone of inhibition at 50 µM [2] was 11.2 mm and the MIC [3] was 1.9 µM (≈ 0.63 µg/mL). The IZ [4] was “inactive”, the IZ [5] was “inactive” and the zone of inhibition at 50 µM [6] was 17.4 mm. The zone of inhibition at 50 µM [7] was 24.5 mm, the MBC [8] was 3.9 µM (≈ 1.29 µg/mL) and the zone of inhibition at 50 µM [9] was 14.5 mm. For the same molecule, the zone of inhibition at 50 µM [10] was 15.9 mm.

`Cc1ccc(C(C)C)c(OCc2cn(CCCN3C(=O)C(=O)c4cc(C)ccc43)nn2)c1` showed a zone of inhibition at 50 µM [1] of 19.5 mm, a zone of inhibition at 50 µM [11] of 13.1 mm and an MBC [12] of 7.8 µM (≈ 3.37 µg/mL). It also gave an MIC [13] of 3.9 µM (≈ 1.69 µg/mL), an MIC [14] of 3.9 µM (≈ 1.69 µg/mL) and a zone of inhibition at 50 µM [2] of 16.5 mm. For the same molecule, the MIC [3] was 3.9 µM (≈ 1.69 µg/mL), the zone of inhibition at 50 µM [15] was 17.2 mm and the zone of inhibition at 50 µM [16] was 24.6 mm. It also gave a zone of inhibition at 50 µM [17] of 17.6 mm, a zone of inhibition at 50 µM [6] of 22.2 mm and an MIC [18] of 15.6 µM (≈ 6.75 µg/mL). The MIC [19] was 7.8 µM (≈ 3.37 µg/mL), the zone of inhibition at 50 µM [20] was 18.2 mm and the zone of inhibition at 50 µM [7] was 24.1 mm. For the same molecule, the selectivity ratio [21] was 32, the zone of inhibition at 50 µM [22] was 18.5 mm and the zone of inhibition at 50 µM [23] was 26.1 mm. It also gave an MBC [8] of 7.8 µM (≈ 3.37 µg/mL), a zone of inhibition at 50 µM [24] of 15.4 mm and a zone of inhibition at 50 µM [25] of 26.7 mm. It also gave an IC50 at 72 h [26] of 125 µM, a zone of inhibition at 50 µM [9] of 19.2 mm and an MBC [27] of 31.2 µM (≈ 13.5 µg/mL). It also gave an MBC [28] of 15.6 µM (≈ 6.75 µg/mL), an MBC [29] of 7.8 µM (≈ 3.37 µg/mL) and a zone of inhibition at 50 µM [30] of 13.4 mm. The zone of inhibition at 50 µM [10] was 13.3 mm.

— ChEMBL document CHEMBL5357047, “The development of thymol-isatin hybrids as broad-spectrum antibacterial agents with potent anti-MRSA activity” (RSC Med Chem, 2024)
